In publication PMC12272566 (RSC Advances, 2025):

Columns and labels:
Format in all cases: biochemical
aldose reductase [1] = target: T1, aldose reductase (Rattus norvegicus, UniProt P07943); test: aldose reductase inhibition assay
aldose reductase [2] = target: T1, aldose reductase; test: inhibitory kinetic assay on aldose reductase
Procedure, shortened: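 Aldose reductase from rat lens tissue. Reactions held NADPH (0.3 mM), phosphate buffer (100 mM, pH 6.2) and lithium sulfate (0.6 mM), with DL-glyceraldehyde substrate at several concentrations, with or without test compound, at 37 °C for 10 min. NADPH decrease was read at 340 nm. Rates were fitted by nonlinear Michaelis–Menten regression with Lineweaver–Burk, Dixon and slope secondary plots to derive Km, Vmax and Ki.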

α-glucosidase = α-glucosidase (Saccharomyces cerevisiae, UniProt P53341); test: inhibitory kinetic assay on α-glucosidase
Sequence of α-glucosidase (P53341 whole entry): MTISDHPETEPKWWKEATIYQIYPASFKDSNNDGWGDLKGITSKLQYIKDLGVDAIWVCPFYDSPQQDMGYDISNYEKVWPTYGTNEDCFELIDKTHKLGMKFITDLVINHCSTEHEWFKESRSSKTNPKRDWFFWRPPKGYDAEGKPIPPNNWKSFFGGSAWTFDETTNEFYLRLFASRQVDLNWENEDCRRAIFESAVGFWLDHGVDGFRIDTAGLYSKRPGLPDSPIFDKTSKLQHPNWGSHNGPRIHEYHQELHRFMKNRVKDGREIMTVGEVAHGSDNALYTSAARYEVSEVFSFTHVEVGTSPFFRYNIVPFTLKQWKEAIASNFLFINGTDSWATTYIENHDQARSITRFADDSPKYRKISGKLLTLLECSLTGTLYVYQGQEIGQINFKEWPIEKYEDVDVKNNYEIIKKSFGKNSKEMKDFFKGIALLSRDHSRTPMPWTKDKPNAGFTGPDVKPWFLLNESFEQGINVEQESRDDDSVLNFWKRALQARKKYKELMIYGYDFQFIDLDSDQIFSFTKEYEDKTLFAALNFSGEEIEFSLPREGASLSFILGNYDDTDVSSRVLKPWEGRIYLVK

SMILES	effect on aldose reductase inhibition (in words) (aldose reductase [1]; 0–10 mM tested, data not shown)	Ki (aldose reductase [2])	inhibition type against aldose reductase (aldose reductase [2]; Vmax decreased, Km fixed)	IC50 (aldose reductase [1])	Ki (α-glucosidase)	inhibition type against α-glucosidase (α-glucosidase; Vmax decreased, Km fixed)
COc1cc(/C=C/c2ccc(O)cc2)cc(OC)c1 [pterostilbene]	weak effect	–	–	–	–	–
COc1cc(O)cc(/C=C/c2ccc(O)cc2)c1 [pinostilbene, 3-methoxy-4′,5-dihydroxy-trans-stilbene]	–	60 ± 4.64 µM	noncompetitive-type inhibition	55.4 ± 4.31 µM	14.3 ± 1.49 µM	noncompetitive-type inhibition
